Reference: ChEMBL document CHEMBL3751842, “Novel triazolothiadiazines act as potent anticancer agents in liver cancer cells through Akt and ASK-1 proteins” (Bioorg Med Chem, 2016)
Calls of active or inactive are those of the source. The rule behind the calls is not given here.

Legend:
[1] = Cytotoxicity against human HCT116 cells assessed as growth inhibition after 72 hrs by sulforhodamine B assay; assay type: functional, cell-based, HCT-116; settings: Homo sapiens, HCT-116, 72 h; read-out: IC50
Summary of the method: (§1)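 Cells were grown at 37°C, 5% CO2 in DMEM with 10% FBS. They were seeded at 1000–3000 cells/well, grown 24 h, then exposed to compound at 2.5–40 µM for 72 h. Cells were fixed in 10% TCA for 1 h at 4°C, stained with 0.4% SRB in 1% acetic acid for 10 min, and the dye solubilized in 10 mM Tris. Absorbance was read at 515 nm; runs were in triplicate; IC50 was calculated, with fits of R2 0.8–1 accepted.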

[2] = system: HepG2; assay: Cytotoxicity against human HepG2 cells assessed as growth inhibition after 72 hrs by sulforhodamine B assay; assay type: functional, cell-based; settings: Homo sapiens, HepG2, 72 h; read-out: IC50; summary of the method: as §1
[3] = system: Huh-7; assay: Induction of apoptosis in human HuH7 cells assessed as nuclear condensation at 10 uM after 48 hrs by Hoechst 33258 staining-based immunofluorescence microscopy; assay type: functional, cell-based
Summary of the method: (§2)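 Cells on coverslips were incubated overnight, then treated with 10 µM compound or DMSO for 48 h. They were washed in ice-cold PBS, fixed in cold methanol for 10 min, and stained with 1 µg/mL Hoechst 33258 for 5 min in the dark. Nuclei were examined by fluorescence microscopy with a 40x objective.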

[4] = Cytotoxicity against human SNU475 cells assessed as growth inhibition after 72 hrs by sulforhodamine B assay; assay type: functional, cell-based, SNU-475; settings: Homo sapiens, SNU-475, 72 h; read-out: IC50; summary of the method: as §1
[5] = Cytotoxicity against human Mahlavu cells assessed as growth inhibition after 72 hrs by sulforhodamine B assay; assay type: functional, cell-based; settings: Homo sapiens, Mahlavu, 72 h; read-out: IC50; summary of the method: as §1
[6] = Cytotoxicity against human Hep3B cells assessed as growth inhibition after 72 hrs by sulforhodamine B assay; assay type: functional, cell-based, Hep 3B2; settings: Homo sapiens, Hep3B, 72 h; read-out: IC50; summary of the method: as §1
[7] = system: MCF7; assay: Cytotoxicity against human MCF7 cells assessed as growth inhibition after 72 hrs by sulforhodamine B assay; assay type: functional, cell-based; settings: Homo sapiens, MCF7, 72 h; read-out: IC50; summary of the method: as §1
[8] = system: Huh-7; assay: Induction of cell cycle arrest in human HuH7 cells assessed as accumulation at subG1 phase at 10 uM after 24 to 48 hrs by propidium iodide staining based FACS analysis; assay type: functional
Summary of the method: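 Huh7 cells were seeded at 300,000 per 100-mm dish. After 24 h they were treated with 10 µM compound or DMSO for 24 h and 48 h. Cells were trypsinized, fixed in ice-cold 70% ethanol and stored at −20 °C. They were then stained with propidium iodide and cell-cycle distribution, including SubG1, was read by flow cytometry.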

[9] = system: Huh-7; assay: Cytotoxicity against human HuH7 cells assessed as cell impedance at IC25 to IC100 measured every 30 mins for 72 hrs by RT-CES assay; assay type: functional, cell-based; settings: TDE = time-dependent effect
Summary of the method: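 Huh7 cells were seeded at 1000–5000 cells/well on electrode plates. […] Impedance was read as cell index every 10 min for the first 24 h, then every 30 min, over 72 h. Data were normalized to DMSO; inhibition (%) = [1 − (CI treated/CI DMSO)] × 100. Each experiment was run at least three times.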

[10] = Cytotoxicity against human HuH7 cells assessed as growth inhibition after 72 hrs by sulforhodamine B assay; assay type: functional, cell-based, Huh-7; settings: Homo sapiens, Huh-7, 72 h; read-out: IC50; summary of the method: as §1
[11] = Cytotoxicity against human FOCUS cells assessed as growth inhibition after 72 hrs by sulforhodamine B assay; assay type: functional, cell-based; settings: Homo sapiens, FOCUS, 72 h; read-out: IC50; summary of the method: as §1
[12] = system: Huh-7; assay: Induction of apoptosis in human HuH7 cells assessed as horseshoe nuclear structure at 10 uM after 48 hrs by Hoechst 33258 staining-based immunofluorescence microscopy; assay type: functional, cell-based; summary of the method: as §2

Compound	IC50 [1] [µM]	IC50 [2] [µM]	Activity [3]	IC50 [4] [µM]	IC50 [5] [µM]	IC50 [6] [µM]	IC50 [7] [µM]	Activity [8]	Activity [9]	IC50 [10] [µM]	IC50 [11] [µM]	Activity [12]
CC(C)Cc1ccc(C(C)c2nnc3n2N=C(c2ccc(Br)cc2)CS3)cc1 (stereo unspecified)	7.1	6.4	Active	10.1	8.9	8.3	9.4	Active	tde	4.9	5.9	Active
CC(c1ccc(-c2ccccc2)c(F)c1)c1nnc2n1N=C(c1ccc(Cl)cc1)CS2 (stereo unspecified)	7.8	6.7	Active	3.8	6.1	3.8	8.7	Active	tde	3.9	5	Active
COc1ccc(C2=Nn3c(nnc3C(C)c3ccc(-c4ccccc4)c(F)c3)SC2)cc1 (stereo unspecified)	4.4	4.2	Active	6.7	5.8	3.5	2.6	Active	tde	4.3	4.4	Active
